Assay outcomes: PubChem BioAssay, several laboratories
The sample as a whole holds a higher share of hits than the screen did.
Lmaj promast = Leishmania major promastigote growth inhibition, primary screen | actives 9% (n = 200,000) | AID 1063, 2008 | inhibition, % at 10 µM | Leishmania major promastigotes, resazurin fluorescence viability; in the data active = inhibition above about 50%;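 note: promastigotes grown with compound for 44 hours at 28 °C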
Hsp70 activator = Hsp70 transcriptional activators, primary screen, cell-based, HeLa, Hsp70 promoter luciferase, luminescence, 10 µM. HeLa Hsp70 promoter luciferase reporter; scaled: vehicle 0, proteasome-inhibitor control 100%. actives 0.04% (n = 200,000). activation, % at 10 µM. AID 1203, 2008;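 active = activation above the mean across all tested compounds plus 3 SD, cutoff set per campaign, cut at about 5.5% in these data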;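 note: 100% = MG132 at 30 µM as the positive control and 0% = DMSO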
HSF1 activator = HSF-1 activators, primary screen, NIH3T3-HGL cells, MG132 stress, luminescence, single point | actives 1.7% (n = 300,000) | AID 504408, 2011 | NIH3T3-HGL HSF-1 luciferase reporter, 8 h; 100% = twice DMSO control signal | activation, % at 9 µM;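 active = mean replicate activation of at least 50% with a set share of replicates each reaching 50%; inconclusive = only one of those two conditions met; inactive = mean below 50% and too few replicates reaching it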;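 note: 0% = median of the neutral control wells and 100% = twice that signal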
HSF1 inhib = HSF1 inhibitors in luciferase reporter cells, primary screen, cell-based, NIH3T3, luminescence. NIH3T3-HGL HSE-luciferase, MG132-induced, luminescence 8 h; stronger effect = lower value. activity change, negative = inhibition, % at 7.5 µM (by protocol). actives 0.77% (n = 300,000);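 active = more than half of replicate wells show activity change below -50%, luminescence cut by over half; inconclusive = some wells, but at most half, below -50%; inactive = no replicate well below -50%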;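 note: luciferase reports HSF-1 transcriptional activity via heat shock element; 0% = median of DMSO wells and -100% = zero luminescence signal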
T cruzi repl = inhibitors of intracellular T. cruzi growth, primary screen, luminescence, NIH3T3 host cells | T. cruzi beta-gal in NIH3T3, 90 h | inhibition, % (no concentration beside the values) | actives 1.4% (n = 300,000) | AID 1885, 2009;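 active = mean inhibition across valid replicates above about 55%, limit read from the data; inconclusive = mean below that limit but half or more replicates reach it; inactive = mean below it, under half of replicates reach it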;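 note: signal also drops with host cell toxicity which is not excluded here; 0% = plate median of DMSO wells and 100% = zero luminescence signal; higher percent means less beta-gal luminescence so fewer parasites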
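assay system = mouse NIH/3T3 fibroblasts infected with β-gal-expressing T. cruzi Tulahuen C4 | input = 5,000 NIH/3T3 host cells per well | buffer or medium = DMEM plus 2% FBS | timing = 3 h host attachment, then at least 90 h co-culture | measured by = GalScreen luminescence, 60 min | evaluation = luminescence reflecting intracellular parasite burden, expressed as percent inhibition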
Starred values were filed as active, the others as inactive; ? = inconclusive; nt = not tested or not shown.

SMILES | Lmaj promast | Hsp70 activator | HSF1 activator | HSF1 inhib | T cruzi repl
Cc1ccc(CCC(=O)Nc2ccc([N+](=O)[O-])cc2)o1 | nt | nt | -1 | 3 | -7
COc1ccc2c(c1)CC/C2=N\OC(=O)c1ccccc1C | 8 | 0 | 61* | 22 | 1
COc1ccc(N2CCN(C(=O)C3CCC(Cn4c(=S)[nH]c5ccccc5c4=O)CC3)CC2)cc1 (stereo not given) | 99* | 0 | 14 | 1 | 37
CCC(C)[C@H](NC(=O)C1CCN(C(=O)[C@H](Cc2ccccc2)NS(=O)(=O)c2ccc(C)cc2)CC1)C(=O)O (stereo not given in full) | nt | nt | -14 | 0 | -1
COc1ccc(Br)cc1C(=O)Nc1ccccc1N1CCCC1 | nt | nt | 28 | 14 | 23
COc1ccc(NC(=O)CN(C)S(=O)(=O)c2ccc(Br)s2)cc1OC | nt | nt | 55* | 26 | 1
O=C1NCC(=O)N2C(c3ccccc3)c3[nH]c4ccccc4c3C[C@@H]12 (stereo not given in full) | nt | nt | -33 | -20 | -6
COc1ccc(/C=C2\SC(=S)N(CC(=O)OCC(=O)Nc3ccc(C)cc3Cl)C2=O)cc1 | -10 | 0 | 3 | -6 | 2
CC1CCCN(Cc2c(O)ccc3c(=O)c(-c4nc5ccccc5s4)c(N)oc23)C1 (stereo not given) | 101* | 0 | 2 | 8 | 42
O=C(N/C(=C/c1cccc([N+](=O)[O-])c1)C(=O)N1CCCCCC1)c1cccs1 | 61* | -1 | 8 | -5 | 2
COc1ccc(C(=O)N/N=C/C(Br)=C/c2ccccc2)cc1 | -3 | 0 | 148* | 116 | -1
COc1ccc(CN2CCN(C(=O)C3CCC(CNS(=O)(=O)c4ccccc4)CC3)CC2)c(OC)c1OC (stereo not given) | 4 | 0 | 1 | -1 | 58*
COc1ccc(NS(=O)(=O)c2ccc(NC(=O)c3ccc(N(C)S(C)(=O)=O)cc3)cc2)c(OC)c1 | 54* | 0 | 14 | -16 | -5
COC(=O)c1ccc(N2CCOCC2)c(NC(=O)c2ccco2)c1 | nt | nt | -13 | -5 | 7
CCC(CNc1cc(OC)cc2cccnc12)NC1CCCCC1 (stereo not given) | nt | nt | -80 | -76* | 41
Cc1ccccc1-c1noc(-c2ccccc2F)n1 | -6 | 0 | 54* | 26 | 6
CC1CCN(S(=O)(=O)c2cc3c4c(c2)CCN4C(=O)CC3)CC1 | nt | nt | 20 | 1 | 6
Cc1cnc(C(=O)Nc2ccccc2-n2cccc2)cn1 | 5 | 0 | -68 | -60* | -12
Cc1ccc(NC(=O)c2cc(N3C(=O)C=CC3=O)ccc2N2CCOCC2)cc1Cl | 26 | 0 | 20 | 14 | 55*
Cc1ccc(-n2nc(C)c(Sc3ccccc3[N+](=O)[O-])c2N)cc1 | -6 | 0 | -13 | -6 | 16
COc1ccc(N(CC(=O)Nc2cc(OC)ccc2OC)S(=O)(=O)c2c(C)nn(C)c2C)cc1 | 100* | 0 | 15 | 7 | -3
Cc1cccc(CN2CCN(CC(=O)NCCCN3CCCC3=O)C2=O)c1 | -5 | 0 | -16 | -4 | -7
COc1ccccc1OCCCCn1ncc2ccc(OC)c(OC)c2c1=O | nt | nt | -4 | -12 | 6
Cc1cc(C)c(C#N)c(SCc2nnc(-c3ccccc3[N+](=O)[O-])o2)n1 | 1 | 0 | 36 | 20 | 69*
CSc1nc(O)cc(=O)n1-c1ccc(F)cc1 | -8 | 0 | 5 | -7 | -6
SMILES | Lmaj promast | Hsp70 activator | HSF1 activator | HSF1 inhib | T cruzi repl
CNC(=S)N1N=C(c2ccc(OC)cc2)CC1c1ccc(Cl)cc1Cl (stereo not given) | 100* | 0 | 13 | 8 | ?
O=C(CSC(=S)N1CCCCC1)Nc1ncc2c(n1)CC(c1ccco1)CC2=O (stereo not given) | nt | nt | 9 | 2 | -12
COc1ccc(NC(=O)CCNS(=O)(=O)c2ccc(Cl)c([N+](=O)[O-])c2)cc1S(N)(=O)=O | nt | nt | -1 | -6 | -8
C=CCn1c(SCc2nc3sc4c(c3c(=O)[nH]2)CCCC4)nc2ccccc2c1=O | 84* | 0 | 32 | 9 | 1
Fc1ccc(OCc2nc3ccccc3s2)cc1 | -2 | 0 | 35 | 23 | -3
O=C1N(Cc2cccc(Cl)c2)C[C@@H]2C[C@@H](c3ccc4nonc4c3)N3CCC[C@@]123 | 60* | 0 | -4 | -4 | 23
O=C(Nc1nccs1)c1ccc(CSc2ccccc2)o1 | nt | nt | 63* | 50 | -9
CCOC(=O)c1ccc(NC(=O)c2cccc(S(=O)(=O)N3c4ccccc4CC3C)c2)s1 (stereo not given) | 99* | 0 | 3 | 4 | 50
O=Cc1ccccc1OCCOc1ccc([N+](=O)[O-])cc1 | 52* | 0 | 11 | 0 | -16
Cc1nc2ccccc2c(=O)n1NC(=O)c1c(O)c2c(n(CC(C)C)c1=O)CCCC2 | -5 | 0 | 1 | -2 | 13
O=C(OCN1C(=O)c2ccccc2C1=O)c1ccccc1 | -1 | 0 | 75* | 37 | -6
CCCCCCn1c2c(c(=N)c3c1CCC3)CCC2 | 100* | 0 | -10 | -10 | 84*
CCCCNC(=O)CCc1c(C)nc2c(c(C)nn2-c2ccccc2)c1C | nt | nt | -14 | -8 | 55*
C/C(=N\NC(=O)c1nnn(-c2nonc2N)c1C(C)C)c1ccc2ccccc2c1 | nt | nt | -1 | -5 | -12
Cn1c(-c2ccc(F)cc2)cnc1SCC(=O)N1CCCc2ccccc21 | -3 | 0 | 20 | 6 | 21
CCOc1ccccc1N1CCN(C2=C(NS(=O)(=O)c3cccs3)C(=O)c3ccccc3C2=O)CC1 | 99* | 0 | 44 | 22 | 20
Cc1c(Cl)cccc1NC(=S)N1CCCN(Cc2ccc(F)cc2)C1 | 89* | 0 | nt | nt | 25
CC(=O)Nc1ccc(N2C(=O)CSC2c2ccccc2)cc1 (stereo not given) | nt | nt | 7 | -2 | -5
Cc1ccc2c(COC(=O)c3n[nH]c4ccccc34)cc(=O)oc2c1 | 9 | 0 | 76* | 46 | 5
O=C1OCCN1CCNCc1cn(-c2ccc(F)cc2)nc1-c1ccccc1Cl | 6 | 0 | -33 | -14 | 1
OCCN1CCN(CC#CCn2c3ccccc3c3ccccc32)CC1 | 64* | 0 | -3 | -4 | 6
Cc1ccc(C(=O)CN2C(=O)c3ccccc3S2(=O)=O)cc1 | nt | nt | -76 | -75* | -1
Cc1cc(C(=O)N/N=C/c2c[nH]c3ccccc23)cs1 | 14 | 0 | 3 | 19 | -2
